The values below come from ChEMBL document CHEMBL4837209, “Synthesis and BK channel-opening activity of 2-amino-1,3-thiazole derivatives” (Bioorg Med Chem Lett, 2021).

Active and inactive are the calls of the source. No cut-off for these calls is given here.

For test [1], the target named is Calcium-activated potassium channel subunit alpha-1 (Homo sapiens) (UniProt Q12791). Description: Opening of BK channel in human AD293 cells assessed as relative fluorescence unit at 5 uM by cell-based fluorescence assay relative to control. The method in brief:
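FluxOR Tl⁺-flux assay in AD-293 cells expressing hyperactive mutant BK channels (G803D/N806K). Each fluorescence trace was normalized to its own basal level to give RFU. ΔRFU with compound at 5 μM was expressed versus the drug-free control. DMSO served as negative control and CTBIC at a fixed concentration as positive control. Values are means of at least three separate measurements.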

For test [2] the target is unchanged. Description: Opening of BK channel in human AD293 cells assessed as relative fluorescence unit by cell-based fluorescence assay. Conditions: dose 1-30 µM.
Test [3] has the same target. Description: […] of BK calcium channel in human AD293 cells assessed as relative fluorescence unit at 1 to 30 uM in presence of 1 uM paxilline by cell-based fluorescence assay. To be noted: dose 1-30 µM. The method in brief: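 FluxOR Tl⁺-flux fluorescence in AD-293 cells expressing G803D/N806K mutant BK channels. Compounds were tested at 1–30 μM, alone and co-applied with 1 μM paxilline to confirm the BK dependence of the signal. Signals were normalized to the basal level of each trace. Student t-test was used.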

Test [4] deals with Calcium-activated potassium channel subunit alpha-1 (Rattus norvegicus) (UniProt Q62976). Description: […] of rat BK calcium channel expressed in Xenopus laevis oocytes assessed as V1/2 at 10 uM at -80 to 200 mV by patch clamp assay. The class given is cell-based. To be noted: Oocyte. The method in brief:
(§1)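 Rat BK α-subunit (Slo1) expressed in Xenopus laevis oocytes. Currents were recorded by gigaohm-seal patch clamp in the outside-out configuration. Macroscopic currents were evoked by voltage pulses from -80 to 200 mV, with and without compound. Student t-test was used.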
Background: In patch-clamp work, channel activity is measured electrically.

The target is the same in test [5]. Description: […] of rat BK calcium channel expressed in Xenopus laevis oocytes assessed as maximum conductance at 10 uM at -80 to 200 mV by patch clamp assay relative to control. The class given is cell-based. To be noted: Oocyte. The method in brief:
as §1

For test [6] the target is unchanged. The experiment in a line: […] of rat BK calcium channel expressed in Xenopus laevis oocytes assessed as increase in inward current tail at 10 uM at -80 to 200 mV by patch clamp assay. The class given is cell-based. To be noted: Oocyte. The method in brief:
as §1

The target is the same in test [7]. The experiment in a line: […] of rat BK calcium channel expressed in Xenopus laevis oocytes assessed as G-V shift toward more negative voltage at 10 uM at -80 to 200 mV by patch clamp assay. The class given is cell-based. To be noted: Oocyte. The method in brief:
as §1

Test [8] has the same target. The experiment in a line: […] of rat BK calcium channel expressed in Xenopus laevis oocytes assessed as increase in outward current tail at 10 uM at -80 to 200 mV by patch clamp assay. The class given is cell-based. Conditions: Oocyte. The method in brief: as §1

Sequence of Calcium-activated potassium channel subunit alpha-1 (Rattus norvegicus) (Q62976 whole entry): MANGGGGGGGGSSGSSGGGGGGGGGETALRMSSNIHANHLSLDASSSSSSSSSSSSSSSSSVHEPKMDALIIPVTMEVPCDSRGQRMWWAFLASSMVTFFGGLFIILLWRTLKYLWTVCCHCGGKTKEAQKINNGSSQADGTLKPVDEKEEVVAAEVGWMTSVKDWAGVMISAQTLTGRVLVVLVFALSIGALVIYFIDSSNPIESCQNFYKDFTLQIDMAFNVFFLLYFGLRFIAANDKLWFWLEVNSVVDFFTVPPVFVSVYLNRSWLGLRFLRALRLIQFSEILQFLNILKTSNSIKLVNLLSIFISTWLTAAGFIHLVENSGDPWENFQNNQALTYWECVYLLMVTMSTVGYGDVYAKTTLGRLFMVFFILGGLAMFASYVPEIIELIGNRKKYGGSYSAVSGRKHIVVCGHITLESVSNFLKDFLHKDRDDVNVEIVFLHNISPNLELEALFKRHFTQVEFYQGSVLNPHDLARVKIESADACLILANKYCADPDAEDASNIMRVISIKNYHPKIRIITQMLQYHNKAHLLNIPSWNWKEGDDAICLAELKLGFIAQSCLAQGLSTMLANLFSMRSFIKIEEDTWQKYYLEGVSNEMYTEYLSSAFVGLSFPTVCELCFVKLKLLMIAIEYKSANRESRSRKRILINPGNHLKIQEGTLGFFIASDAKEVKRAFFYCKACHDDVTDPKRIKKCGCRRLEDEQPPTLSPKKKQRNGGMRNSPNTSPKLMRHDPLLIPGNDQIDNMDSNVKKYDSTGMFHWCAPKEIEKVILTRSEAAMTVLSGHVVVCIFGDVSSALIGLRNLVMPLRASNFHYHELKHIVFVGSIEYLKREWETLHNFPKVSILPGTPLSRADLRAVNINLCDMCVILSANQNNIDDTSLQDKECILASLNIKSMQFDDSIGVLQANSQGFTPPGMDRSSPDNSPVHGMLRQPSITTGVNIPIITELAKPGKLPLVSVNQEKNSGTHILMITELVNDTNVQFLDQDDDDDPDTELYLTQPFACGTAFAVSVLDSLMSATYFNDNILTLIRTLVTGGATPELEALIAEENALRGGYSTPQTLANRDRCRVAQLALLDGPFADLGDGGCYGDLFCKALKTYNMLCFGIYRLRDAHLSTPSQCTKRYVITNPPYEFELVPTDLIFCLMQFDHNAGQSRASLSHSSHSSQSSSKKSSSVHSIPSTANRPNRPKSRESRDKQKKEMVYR
Sequence of Calcium-activated potassium channel subunit alpha-1 (Homo sapiens) (Q12791 whole entry): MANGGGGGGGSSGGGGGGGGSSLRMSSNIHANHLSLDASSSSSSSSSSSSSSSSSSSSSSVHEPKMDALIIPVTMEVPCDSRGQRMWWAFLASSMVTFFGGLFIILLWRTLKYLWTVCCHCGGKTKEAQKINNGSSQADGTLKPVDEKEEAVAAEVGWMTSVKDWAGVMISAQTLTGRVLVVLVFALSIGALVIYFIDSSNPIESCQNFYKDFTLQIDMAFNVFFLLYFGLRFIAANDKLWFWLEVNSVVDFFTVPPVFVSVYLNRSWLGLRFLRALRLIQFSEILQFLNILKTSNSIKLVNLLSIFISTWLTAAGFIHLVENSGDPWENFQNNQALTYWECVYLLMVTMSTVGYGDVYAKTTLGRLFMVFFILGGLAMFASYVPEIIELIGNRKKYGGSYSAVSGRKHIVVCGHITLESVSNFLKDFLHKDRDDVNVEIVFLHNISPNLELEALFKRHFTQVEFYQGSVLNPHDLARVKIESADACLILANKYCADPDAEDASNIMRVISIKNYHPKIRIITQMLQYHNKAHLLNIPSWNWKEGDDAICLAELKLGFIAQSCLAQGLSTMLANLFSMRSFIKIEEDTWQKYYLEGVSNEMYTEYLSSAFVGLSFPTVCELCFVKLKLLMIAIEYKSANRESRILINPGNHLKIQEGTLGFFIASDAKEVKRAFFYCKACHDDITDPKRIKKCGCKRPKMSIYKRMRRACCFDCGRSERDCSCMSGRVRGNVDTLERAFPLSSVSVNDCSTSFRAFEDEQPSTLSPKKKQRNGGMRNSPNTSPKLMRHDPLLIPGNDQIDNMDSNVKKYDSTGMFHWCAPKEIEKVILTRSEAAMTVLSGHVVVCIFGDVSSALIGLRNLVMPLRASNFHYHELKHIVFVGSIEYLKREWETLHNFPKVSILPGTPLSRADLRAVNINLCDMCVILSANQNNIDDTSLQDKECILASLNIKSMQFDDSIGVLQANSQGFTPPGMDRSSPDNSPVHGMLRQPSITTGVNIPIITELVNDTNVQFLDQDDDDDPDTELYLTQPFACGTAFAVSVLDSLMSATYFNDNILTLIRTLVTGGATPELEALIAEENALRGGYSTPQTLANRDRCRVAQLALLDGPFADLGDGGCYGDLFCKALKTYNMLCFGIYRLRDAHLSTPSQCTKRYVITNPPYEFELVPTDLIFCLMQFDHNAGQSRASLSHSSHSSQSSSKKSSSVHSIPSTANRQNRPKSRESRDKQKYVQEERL

In the case of `Cc1ccc(Cc2cnc(N)s2)cc1`, the RFU in test [1] stood at 1.11.

As to `Nc1ncc(Cc2cccc(Br)c2)s1`, the RFU in test [1] came out at 1.37.

Turning to `Nc1ncc(Cc2ccncc2)s1`, in test [1], the RFU came to 1.11.

Regarding `COc1cccc(Cc2cnc(N)s2)c1`, the RFU in test [1] was 1.02.

Take `Nc1ncc(C(=O)c2ccc(C(F)(F)F)cc2)s1`: the RFU in test [1] turned out to be 1.08.

`Nc1ncc(Cc2ccccc2Br)s1`: the RFU in test [1] came to 2.67. For the same molecule, the inhibition entry in test [2] was “Dose-Dependent Effect”. The inhibition entry in test [3] is “Active”. In addition, in test [4], the V1/2 came to 23.4 mV. Besides, the fold change (FC) in test [5] was 1.4. The outcome in test [6], in test [7] and in test [8] was Active.

`COc1ccccc1Cc1cnc(N)s1`: the RFU in test [1] amounted to 0.94.

`Nc1ncc(Cc2cccc(C(F)(F)F)c2)s1`: the RFU in test [1] turned out to be 1.22.

With `Cc1ccccc1Cc1cnc(N)s1`, the RFU in test [1] was determined as 1.37.

With `N#Cc1ccccc1Cc1cnc(N)s1`, the RFU in test [1] worked out at 1.06.

For `COc1cc(Cc2cnc(N)s2)cc(C(F)(F)F)c1`, in test [1], the RFU is 0.97.

As for `Nc1ncc(Cc2ccc([N+](=O)[O-])cc2)s1`, the RFU in test [1] is 0.94.

Turning to `N#Cc1ccc(Cc2cnc(N)s2)cc1`, the RFU in test [1] stood at 1.21.

Regarding `Nc1ncc(Cc2ccc(C(F)(F)F)cc2)s1`, in test [1], the RFU is 2.1. Also, in test [2], the inhibition entry is “Dose-Dependent Effect”. In test [3], the inhibition result is “Active”. For the same molecule, the V1/2 in test [4] was 24.5 mV. Moreover, the fold change (FC) in test [5] was determined as 1.3. The result in test [6], in test [7] and in test [8] was Active.

Take `Nc1ncc(Cc2ccc(Cl)cc2)s1`: the RFU in test [1] amounted to 1.59.

`Nc1ncc(Cc2ccccc2C(F)(F)F)s1`: the RFU in test [1] was found to be 1.07.

For the molecule `Nc1ncc(Cc2cccnc2)s1`, the RFU in test [1] is 1.08.

Take `Nc1ncc(Cc2ccc(Br)cc2)s1`: in test [1], the RFU turned out to be 1.85.

For the molecule `CC(=O)Nc1ncc(Cc2ccc(Br)cc2)s1`, the RFU in test [1] came to 1.14.

As to `O=C(O)c1ccc(Cl)c2c1[nH]c1c3ccc(C(F)(F)F)cc3oc12`, the RFU in test [1] was 3.3.

Turning to `Nc1ncc(Cc2cccc(Cl)c2)s1`, the RFU in test [1] is 1.51.

Turning to `Nc1ncc(Cc2ccccc2Cl)s1`, the RFU in test [1] amounted to 1.13.

As for `Nc1ncc(C(=O)c2ccc(Br)cc2)s1`, the RFU in test [1] turned out to be 0.94.

As for `Cc1cccc(Cc2cnc(N)s2)c1`, the RFU in test [1] is 1.27.

As to `N#Cc1cccc(Cc2cnc(N)s2)c1`, the RFU in test [1] stood at 1.

`O=C(CCl)Nc1ncc(Cc2ccc(Br)cc2)s1`: in test [1], the RFU worked out at 0.94.

On to `COc1ccc(Cc2cnc(N)s2)cc1`, for which the RFU in test [1] came out at 1.02.
